This note sets out measurements from ChEMBL document CHEMBL4190301, “Isolation, Structure Elucidition, and Immunosuppressive Activity of Diterpenoids from Ligularia fischeri” (J Nat Prod, 2017).

Molecules are shown by their SMILES. Calls of active or inactive are those of the source. No cut-off for these calls is given here.

The test system of test [1] is HMy2.C1R. In words: Immunosuppressive activity in human HMy2.C1R cells assessed as cell growth at 5 uM after 48 hrs by SRB assay relative to control. The test is classed as functional. The gist of the method: (§1)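 Human B lymphoblast HMy2.CIR cells were seeded in 96-well plates in medium with 5% FBS. After 24 h, a plate was TCA-fixed as time zero (T0). Cells were then exposed to DMSO or compound at 2.5–40 μM for 48 h, fixed with 10% TCA and stained with 0.4% SRB in 1% HOAc. Bound dye was solubilized in 10 mM Trizma base and read at 540 nm. Percentage growth was calculated from T0, control and treated absorbances; mean ± SD, n = 3.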
On the technique in general: Sulforhodamine B stains cellular protein and so reports cell mass.

Test [2] concerns HMy2.C1R. In words: Immunosuppressive activity in human HMy2.C1R cells assessed as cell growth at 20 uM after 48 hrs by SRB assay relative to control. Type of test: functional. The essentials: as §1
Test [3] concerns HMy2.C1R. In words: Immunosuppressive activity in human HMy2.C1R cells assessed as cell growth inhibition after 48 hrs by SRB assay.
Test [4] concerns HMy2.C1R. In words: Immunosuppressive activity in human HMy2.C1R cells assessed as cell growth at 10 uM after 48 hrs by SRB assay relative to control. Type of test: functional. The gist of the method: as §1
Test [5] deals with HMy2.C1R. Description: Immunosuppressive activity in human HMy2.C1R cells assessed as cell growth at 40 uM after 48 hrs by SRB assay relative to control. The test is classed as functional. The gist of the method: as §1
In test [6] the test system is HMy2.C1R. Description: Immunosuppressive activity in human HMy2.C1R cells assessed as cell growth at 2.5 uM after 48 hrs by SRB assay relative to control. The test is classed as functional. The gist of the method:
as §1

The subject of test [7] is HMy2.C1R. Description: Immunosuppressive activity in human HMy2.C1R cells assessed as cell growth inhibition at 2.5 to 40 uM after 48 hrs by SRB assay. The test is classed as functional, cell-based. The gist of the method: as §1
Test [8] deals with HMy2.C1R. Description: […] in human HMy2.C1R cells at 2.5 to 40 uM after 48 hrs by SRB assay. Type of test: functional, cell-based. The gist of the method:
as §1

In the case of `C=C[C@](C)(O)CC[C@@H]1C(=C)CC[C@@H]2C(C)(C)C[C@@H](O)C[C@@]12C`, the Ratio in the test on HMy2.C1R [1] is 0.812; in the test with HMy2.C1R [2], 0.648; in the test on HMy2.C1R [4], 0.761; in the test on HMy2.C1R [5] it was 0.39; in the test with HMy2.C1R [6], 0.934. Besides, the IC50 (in general, the point on the concentration scale where inhibition reaches its midpoint) with HMy2.C1R [3] came to 31.4 µM.

Regarding `CC1(C)CCC[C@]2(C(=O)O)[C@@H]1CC[C@@]13C[C@@H](CC[C@H]12)[C@](C)(O)C3`, the inhibition entry with HMy2.C1R [7] is “inactive”.

For `C[C@]12CCC[C@]3(COC1=O)[C@@H]2C[C@H](O)[C@@]12C[C@@H](CC[C@]13O)[C@](C)(O)C2`, in the test with HMy2.C1R [7], the inhibition entry is “inactive”.

Turning to `C=C1[C@H](O)CC[C@@H]2[C@@]3(C)CC[C@](C)(O)C[C@@H]3CC[C@@]12C`, the Activity entry with HMy2.C1R [8] is “Dose-dependent effect”.

Consider `C[C@]12CCC[C@]3(COC1=O)[C@@H]2CC[C@@]12C[C@@H](CC[C@]13O)[C@](C)(O)C2`, for which the Activity result with HMy2.C1R [8] is “Dose-dependent effect”.

Regarding `C[C@]12CCC[C@@]3(COC1=O)[C@@H]1CC[C@@H]4C[C@@]1(CC[C@@H]32)C[C@@]4(C)O`, the Ratio in the test on HMy2.C1R [1] is reported as 0.809; in the test with HMy2.C1R [2] it was 0.683; with HMy2.C1R [4], 0.762; in the test on HMy2.C1R [5], 0.6; in the test with HMy2.C1R [6], 0.849. Also, the IC50 with HMy2.C1R [3] was 56.3 µM.

As for `CC1(C)CCC[C@]2(C=O)[C@@H]1CC[C@@]13C[C@@H](CC[C@H]12)[C@](C)(O)C3`, the inhibition entry with HMy2.C1R [7] is “inactive”.

As for `CC1(C)CCC[C@]2(C)[C@@H]1CC[C@@]13C[C@@H](CC[C@H]12)[C@](C)(O)C3`, the inhibition entry in the test on HMy2.C1R [7] was “inactive”.

In the case of `CC1(C)CCC[C@]2(C(=O)O)[C@@H]1CC[C@@]13C[C@@H](CC[C@H]12)[C@@](O)(CO)C3`, in the test with HMy2.C1R [7], the inhibition result was “inactive”.

For `C[C@@]12CC[C@@H](O)[C@@](C)(C(=O)O)[C@H]1CC[C@@]13C[C@@H](CC[C@H]12)[C@@](O)(CO)C3`, in the test with HMy2.C1R [7], the inhibition result was “inactive”.

As to `C[C@]12CCC[C@@]3(COC1=O)[C@@H]1[C@@H]4C[C@@H]5C[C@@]1(CC[C@@H]32)C[C@]5(C)O4`, the inhibition result with HMy2.C1R [7] was “inactive”.

With `COc1cc(/C=C/C(=O)OC[C@@]2(O)C[C@@]34CC[C@@H]5C(C)(C)CCC[C@@]5(C(=O)O)[C@@H]3CC[C@@H]2C4)ccc1O`, the inhibition result in the test with HMy2.C1R [7] is “inactive”.

In the case of `CC1(C)CCC[C@]2(C=O)[C@@H]1CC[C@@]13C[C@@H](CC[C@H]12)[C@@](O)(CO)C3`, the Ratio in the test with HMy2.C1R [1] is reported as 0.685; in the test with HMy2.C1R [2], 0.455; with HMy2.C1R [4] it was 0.525; in the test with HMy2.C1R [5], 0.301; with HMy2.C1R [6], 0.791. For the same compound, the IC50 with HMy2.C1R [3] amounted to 13.3 µM.
